# Results published in ChEMBL document CHEMBL1138524, “Structure-based discovery of triphenylmethane derivatives as inhibitors of hepatitis C virus helicase” (J Med Chem, 2009).
# The source made the active and inactive calls. The calls are words filed in the database; no cut-off is given here.
# What was measured:
# Hepacivirus hominis [1] = experiment: Inhibition of HCV NS3/4A helicase at 100 uM by FRET assay
# How it was run: (§1)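 His-tagged NS3/4A (0.9 µg) preincubated with compound on ice for 15 min. Fluorescence (ex 485/em 518 nm) followed continuously and end-point minus start normalized to DMSO. Screened at 100 µM final.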
# [2] = Inhibition of HCV NS3/4A helicase by FRET assay; set-up: species or system Hepacivirus hominis; how it was run: as §1
# [3] = Ratio of CC50 for human HuH7 cells to EC50 for HCV1b; set-up: species or system Huh-7
# Hepatitis C virus [4] = experiment: Antiviral activity against HCV1b infected in human Ava5/Huh7 cells by replicon-cell assay; assay type: functional, organism-based, Hepacivirus hominis; conditions: genotype 1b
# [5] = Cytotoxicity against human HuH7 cells; assay type: cell-based, Huh-7
# Hepacivirus hominis [6] = experiment: Inhibition of HCV NS3/4A helicase assessed as blockade of dsRNA binding to enzyme by gel mobility shift assay
# How it was run: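 Gel mobility shift. NS3/4A (0.45 µg) preincubated with 100 µM compound in helicase buffer without ATP for 5 min at 37 °C. Then 0.66 pmol isotope-labeled partial dsRNA added for 15 min more. Complexes resolved on 4% polyacrylamide containing 5% glycerol and visualized by autoradiography.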
# [7] = Inhibition of ATPase activity of HCV NS3/4A helicase by autoradiography; set-up: species or system Hepacivirus hominis
# How it was run: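 ATP hydrolysis measured in 20 mM HEPES-KOH pH 7.0, 1.5 mM MgCl2, 2 mM DTT and 0.1 µg/mL poly-U, with [α-32P]ATP spanning 0.067-20 µM ATP. Reaction started by adding His-tagged NS3/4A (0.45 µg) and stopped with EDTA after 5 min. Products separated by PEI-cellulose TLC in 0.375 M K2PO4 pH 3.5 and quantified by autoradiography.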
# Hepacivirus hominis [8] = experiment: Inhibition of HCV NS3/4A helicase assessed as blockade of ssRNA formation form dsRNA at 100 uM by PAGE
# [9] = Cytotoxicity against human Ava5/Huh7 cells assessed as reduction in cell growth at 5 uM after 5 days in absence of polypeptide synthesis blocker G418; assay type: cell-based; set-up: scale not given: the % may be the effect or the level left; conditions: ava5/huh7, 120 h
# Hepatitis C virus [10] = experiment: Antiviral activity against HCV1b infected in human Ava5/Huh7 cells assessed as decrease in viral RNA level at 5 to 10 uM after 2 days by RT-PCR relative to control; assay type: functional, Hepacivirus hominis, genotype 1b; set-up: scale not given: the % may be the effect or the level left
# How it was run: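 Ava.5/Huh-7 replicon cells (genotype 1b) seeded and grown 24 h in G-418-free DMEM, then exposed to 5, 10 or 20 µM compound for 24 or 48 h. Total RNA extracted and 1 µg reverse-transcribed with random decamers. SYBR Green real-time PCR run 40 cycles. HCV signal normalized to GAPDH and expressed relative to untreated replicon cells set at 1.0. Triplicate, averaged.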
# [11] = Cytotoxicity against human Ava5/Huh7 cells assessed as reduction in cell growth at 5 uM after 5 days in presence of polypeptide synthesis blocker G418; assay type: cell-based; set-up: scale not given: the % may be the effect or the level left; conditions: ava5/huh7, 120 h
SMILES,inhibition (Hepacivirus hominis [1]) [%],IC50 [2] [µM],EC50 (Hepatitis C virus [4]) [µM],Activity (Hepacivirus hominis [6]),IC50 [7] [µM],Activity (Hepacivirus hominis [8]),CC50 [5] [µM],other results
CC(c1ccccc1)(c1ccc(O)cc1)c1ccc(O)cc1,43,–,–,–,–,–,–,–
CC(C)(c1ccc(O)cc1)c1ccc(C(C)(C)c2ccc(O)cc2)cc1,–,60.7,–,–,–,–,–,–
CC(c1ccc(O)cc1)(c1ccc(O)cc1)c1ccc(O)cc1,39,–,–,–,–,–,–,–
O=C(O)c1cc(Nc2ccc(C(Cl)(c3ccccc3)c3ccc(Nc4ccc(Cl)c(C(=O)O)c4)cc3)cc2)ccc1Cl,–,29.7,> 50,Dose-dependent effect,25.1,Active,> 50,–
CC(c1ccccc1)(c1ccc(Oc2ccc([N+](=O)[O-])cc2)cc1)c1ccc(Oc2ccc([N+](=O)[O-])cc2)cc1,0,–,–,–,–,–,–,–
O=S(=O)(O)c1ccc(N=C2C=CC(=C(c3ccc(Nc4cccc(S(=O)(=O)O)c4)cc3)c3ccc(Nc4cccc(S(=O)(=O)O)c4)cc3)C=C2)cc1,–,40,> 50,Dose-dependent effect,23.8,Active,> 50,–
CC(C)(c1ccc(O)cc1)c1ccc(C(C)(c2ccc(O)cc2)c2ccc(O)cc2)cc1,–,13.9,8.37,Dose-dependent effect,25.9,Active,12.7,Ratio CC50/EC50 [3]: 1.51

# The next lines start with results.
inhibition (Hepacivirus hominis [1]) [%],IC50 [2] [µM],EC50 (Hepatitis C virus [4]) [µM],Activity (Hepacivirus hominis [6]),IC50 [7] [µM],Activity (Hepacivirus hominis [8]),SMILES,CC50 [5] [µM],other results
30,–,–,–,–,–,Nc1ccc(C(c2ccc(N)cc2)c2ccc(N)cc2)cc1,–,–
–,12.6,0.69,Dose-dependent effect,> 100,inactive,Cc1cc([C@@](O)(c2ccc(Nc3ccccc3)cc2)c2ccc(Nc3ccc(S(=O)(=O)[O-])cc3)cc2)ccc1N.[Na+],0.96,Ratio CC50/EC50 [3]: 1.39
–,10.1,2.72,–,–,–,CC(C)(c1ccc(C(C)(c2ccc(O)c(Br)c2)c2ccc(O)c(Br)c2)cc1)c1ccc(O)c(Br)c1,10.5,Ratio CC50/EC50 [3]: 3.86; Activity [9]: 20%; Activity (Hepatitis C virus [10]): 40%; Activity [11]: 50%
46,–,–,–,–,–,COc1ccc(-c2cc(-c3ccc(N(C)C)cc3)nc(NS(=O)(=O)c3ccc(N)cc3)n2)cc1,–,–
15,–,–,–,–,–,COc1ccc(C(C)(C)c2ccc(C(C)(c3ccc(OC)cc3)c3ccc(OC)cc3)cc2)cc1,–,–
